Data on three compounds can be found in ChEMBL document CHEMBL1128588, “Synthesis and cytotoxicity of water-soluble ambrosin prodrug candidates” (1995).

One may read the GI50 as the concentration giving 50% growth inhibition. Low values mean more potent growth inhibition, high ones less potent growth inhibition.

Molecules are shown by their SMILES.

Holding throughout (format): functional
Conditions in all cases: Homo sapiens

In one experiment the test system is OVCAR-5. Nature of the experiment: The compound was evaluated for cytotoxicity against ovarian cancer cell line OVCAR-5. Summed up:
(§1)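 Tested within a panel of about 51 human cancer cell lines covering leukemia, non-small-cell lung and other tumour types. The value reported is GI50, the concentration giving 50% growth inhibition.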

For a further experiment, the system named is SF-539. Nature of the experiment: The compound was evaluated for cytotoxicity against CNS cancer cell line CNS SF-539. Summed up:
as §1

The next experiment concerns PC-3. Nature of the experiment: The compound was evaluated for cytotoxicity against prostate cancer cell line PC-3. In a few lines: as §1
For the next experiment, the system named is HCT-116. Briefly: The compound was evaluated for cytotoxicity against colon cancer cell line HCT116. Summed up: as §1
For another experiment, the system named is MCF7. Nature of the experiment: The compound was evaluated for cytotoxicity against breast cancer cell line MCF-7. In a few lines:
as §1

Another experiment concerns LOX IMVI. Briefly: The compound was evaluated for cytotoxicity against melanoma cell line LOX-IMVI. In a few lines: as §1
The next experiment has as its system SN12C. Briefly: The compound was evaluated for cytotoxicity against renal cancer cell line SN12C. Summed up:
as §1

A further experiment relates to NCI-H522. Briefly: The compound was evaluated for cytotoxicity against lung cancer cell line NCI-H522. Summed up: as §1

As to `C[C@H]1CC[C@H]2C(CN3CCCCC3)C(=O)O[C@H]2[C@]2(C)C(=O)CC(N3CCCCC3)[C@@H]12` (some centres undefined), the 50% growth inhibitory concentration (GI50) amounted to 22 µM in the experiment with OVCAR-5; 5.4 µM in the experiment with SF-539; 8.5 µM with PC-3; 1.8 µM in the experiment on HCT-116; 4.7 µM in the experiment on MCF7; 3.6 µM in the experiment on LOX IMVI. The GI50 is 8.1 µM with SN12C and 1.1 µM in the experiment on NCI-H522.
Regarding `C=C1C(=O)O[C@@H]2[C@H]1CC[C@H](C)[C@@H]1C=CC(=O)[C@@]21C` [AMBROSIN], the 50% growth inhibitory concentration (GI50) in the experiment on OVCAR-5 was found to be 4.9 µM; in the experiment with SF-539, 2.9 µM; in the experiment on PC-3 it was 4.5 µM; in the experiment on HCT-116, 1.8 µM; in the experiment on MCF7 it was 3.9 µM; in the experiment on LOX IMVI, 2.2 µM. Also, the GI50 in the experiment with SN12C stood at 3.4 µM; in the experiment on NCI-H522, 1 µM.
With `C[C@H]1CC[C@H]2C(CN3CCCC3)C(=O)O[C@H]2[C@]2(C)C(=O)CC(N3CCCC3)[C@@H]12` (some centres undefined), the GI50 in the experiment with OVCAR-5 is 6.3 µM; in the experiment with SF-539, 9.1 µM; in the experiment with PC-3 it was 20 µM; in the experiment on HCT-116, 3.8 µM; in the experiment on MCF7 it was 4.2 µM; in the experiment on LOX IMVI it was 3.3 µM. Moreover, the GI50 with SN12C turned out to be 11 µM; in the experiment with NCI-H522, 1.8 µM.
